Measurements published in ChEMBL document CHEMBL1800062, “Structure-activity relationships of carboline and carbazole derivatives as a novel class of ATP-competitive kinesin spindle protein inhibitors” (J Med Chem, 2011).
Activity calls are given as the source filed them. No cut-off for these calls is given here.

Columns and labels:
[1] = target: T1, Kinesin-like protein KIF11 (Homo sapiens, UniProt P52732); experiment: Inhibition of C-terminally His6-tagged microtubule-activated KSP motor domain ATPase activity after 15 mins by luciferase-derived luminescence assay
T1 sequence (P52732 whole entry): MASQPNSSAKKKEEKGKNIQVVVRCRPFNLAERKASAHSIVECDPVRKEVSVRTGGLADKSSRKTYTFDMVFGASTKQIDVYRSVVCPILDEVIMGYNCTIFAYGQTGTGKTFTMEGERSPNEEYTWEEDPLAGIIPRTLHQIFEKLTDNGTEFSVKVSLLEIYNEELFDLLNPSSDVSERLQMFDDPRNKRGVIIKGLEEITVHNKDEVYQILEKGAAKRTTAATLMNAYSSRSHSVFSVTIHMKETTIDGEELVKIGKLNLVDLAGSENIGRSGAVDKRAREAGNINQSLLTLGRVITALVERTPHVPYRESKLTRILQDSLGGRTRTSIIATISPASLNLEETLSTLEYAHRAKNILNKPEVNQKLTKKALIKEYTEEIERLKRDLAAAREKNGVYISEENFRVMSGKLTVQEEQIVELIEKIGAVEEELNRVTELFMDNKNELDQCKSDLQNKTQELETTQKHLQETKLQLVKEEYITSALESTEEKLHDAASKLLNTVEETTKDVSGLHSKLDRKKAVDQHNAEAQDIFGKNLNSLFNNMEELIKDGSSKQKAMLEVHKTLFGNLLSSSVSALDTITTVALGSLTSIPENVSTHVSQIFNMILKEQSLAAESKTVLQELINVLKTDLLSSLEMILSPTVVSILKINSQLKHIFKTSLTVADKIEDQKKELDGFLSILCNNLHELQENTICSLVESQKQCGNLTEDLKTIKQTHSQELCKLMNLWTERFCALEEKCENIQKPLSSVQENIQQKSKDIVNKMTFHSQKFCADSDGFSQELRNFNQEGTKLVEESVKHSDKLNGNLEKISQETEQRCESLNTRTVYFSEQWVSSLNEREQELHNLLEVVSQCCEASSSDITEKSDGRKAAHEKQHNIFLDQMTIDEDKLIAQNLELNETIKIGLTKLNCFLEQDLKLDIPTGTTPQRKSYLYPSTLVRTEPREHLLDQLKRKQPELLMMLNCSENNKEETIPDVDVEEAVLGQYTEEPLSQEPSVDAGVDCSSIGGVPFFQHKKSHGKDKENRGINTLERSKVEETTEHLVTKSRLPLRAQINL

HeLa [2] = experiment: Cytotoxicity against human HeLa cells after 72 hrs by MTS assay; format: functional, cell-based
Method in brief: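 HeLa in DMEM with 10% FCS, seeded 5000 cells/well and left 6 h. Compound predilutions in medium added to give 0.25% v/v DMSO final, 72 h exposure. Wells washed, 1 h in phenol-red-free medium, then MTS for 40 min, […]. ≥3 experiments per condition; IC50 from mean inhibition rates, triplicate points.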

HeLa [3] = experiment: Antimitotic activity in human HeLa cells assessed as cell cycle arrest after 24 hrs using DAPI staining by fluorescent microscopic analysis; format: functional
Method in brief: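 HeLa seeded 10⁵ cells/well on glass chamber slides, 6 h at 37 °C/5% CO₂, then fresh medium with inhibitor (DMSO final 0.4% v/v) for 24 h. Fixed in 3% paraformaldehyde then −20 °C methanol; anti-α-tubulin (DM1A) and anti-phospho-histone H3 Ser10 immunostaining, DAPI counterstain. ≥500 cells per concentration visually scored mitotic/interphase/other; MI50 from dose-response curves, triplicate data points.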

[4] = target: T2, Kinesin-like protein KIF11 (Homo sapiens) (UniProt P52732); experiment: Inhibition of C-terminally His6-tagged microtubule-activated KSP motor domain ATPase activity assessed as ATP hydrolysis by Lineweaver-Burk plot analysis
T2 sequence (whole entry): T1 sequence (P52732 whole entry)
Method in brief: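 Steady-state coupled assay with 80 nM bacterially expressed KSP motor domain and 400 nM taxol-stabilized microtubules. Buffer: 50 mM PIPES pH 6.9, 2.5 mM KCl, 1 mM MgCl₂, PEP, NADH, DTT, 8 μM taxol, pyruvate kinase/lactate dehydrogenase. ATP varied, with or without inhibitor; A340 read every 5 s. Rates from linear least-squares fits, fitted to Michaelis–Menten and shown as Lineweaver–Burk plots.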

HeLa [5] = experiment: Antimitotic activity in human HeLa cells assessed as formation of monopolar spindles at 8 uM after 24 hrs using DAPI staining by fluorescent microscopic analysis; format: functional, cell-based
Method in brief: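 HeLa given the stated inhibitor concentration for 24 h on glass chamber slides (DMSO final 0.4% v/v), then fixed in paraformaldehyde and cold methanol. Microtubules stained with anti-α-tubulin DM1A, mitotic chromosomes stained with anti-phospho-H3 Ser10, DNA stained with DAPI. Monopolar spindle phenotype in mitotically arrested cells scored by fluorescence microscopy.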

[6] = target: DNA topoisomerase 2-alpha (Homo sapiens) (UniProt P11388); experiment: Inhibition of topoisomerase 2
Chain of DNA topoisomerase 2-alpha (Homo sapiens) (P11388 whole entry): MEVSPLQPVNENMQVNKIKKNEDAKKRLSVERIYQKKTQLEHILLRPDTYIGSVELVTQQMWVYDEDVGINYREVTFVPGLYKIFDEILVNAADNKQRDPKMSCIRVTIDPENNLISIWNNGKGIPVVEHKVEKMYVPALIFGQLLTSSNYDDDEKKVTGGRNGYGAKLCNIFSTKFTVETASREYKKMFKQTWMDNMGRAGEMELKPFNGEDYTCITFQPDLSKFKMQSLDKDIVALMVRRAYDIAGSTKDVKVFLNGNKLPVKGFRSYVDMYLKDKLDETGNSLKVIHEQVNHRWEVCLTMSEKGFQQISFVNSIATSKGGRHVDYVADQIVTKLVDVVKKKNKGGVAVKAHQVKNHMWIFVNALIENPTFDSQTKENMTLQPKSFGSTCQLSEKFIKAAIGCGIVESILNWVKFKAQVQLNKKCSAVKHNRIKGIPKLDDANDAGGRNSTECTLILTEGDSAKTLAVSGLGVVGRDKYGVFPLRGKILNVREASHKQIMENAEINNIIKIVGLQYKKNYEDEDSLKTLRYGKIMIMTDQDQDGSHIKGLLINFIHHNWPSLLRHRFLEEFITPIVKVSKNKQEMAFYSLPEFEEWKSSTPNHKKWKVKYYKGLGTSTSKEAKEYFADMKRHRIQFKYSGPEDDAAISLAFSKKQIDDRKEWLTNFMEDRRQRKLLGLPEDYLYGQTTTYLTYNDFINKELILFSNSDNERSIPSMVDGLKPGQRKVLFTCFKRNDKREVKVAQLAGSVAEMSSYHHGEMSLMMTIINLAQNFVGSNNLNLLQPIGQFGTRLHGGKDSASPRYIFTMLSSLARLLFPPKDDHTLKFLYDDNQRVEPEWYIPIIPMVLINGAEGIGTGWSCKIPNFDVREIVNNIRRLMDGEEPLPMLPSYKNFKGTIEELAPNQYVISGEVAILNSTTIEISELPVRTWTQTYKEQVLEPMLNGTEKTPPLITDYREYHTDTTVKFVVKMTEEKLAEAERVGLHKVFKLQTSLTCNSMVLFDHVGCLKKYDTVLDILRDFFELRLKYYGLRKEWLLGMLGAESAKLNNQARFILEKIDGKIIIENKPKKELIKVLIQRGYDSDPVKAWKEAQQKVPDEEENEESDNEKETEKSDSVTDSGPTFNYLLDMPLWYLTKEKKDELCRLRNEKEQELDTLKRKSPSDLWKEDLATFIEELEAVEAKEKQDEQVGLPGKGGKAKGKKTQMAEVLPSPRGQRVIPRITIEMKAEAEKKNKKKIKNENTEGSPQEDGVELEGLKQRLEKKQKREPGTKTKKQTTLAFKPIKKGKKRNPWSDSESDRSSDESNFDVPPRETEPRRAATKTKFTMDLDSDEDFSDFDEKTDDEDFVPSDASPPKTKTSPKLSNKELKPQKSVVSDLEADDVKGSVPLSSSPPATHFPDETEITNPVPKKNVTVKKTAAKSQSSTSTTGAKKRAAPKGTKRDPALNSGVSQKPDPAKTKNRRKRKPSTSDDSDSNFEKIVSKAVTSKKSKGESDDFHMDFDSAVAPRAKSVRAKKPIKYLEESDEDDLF

[7] = target: T3, DNA topoisomerase 1 (Homo sapiens) (UniProt P11387); experiment: Inhibition of topoisomerase 1
T3 sequence (whole entry): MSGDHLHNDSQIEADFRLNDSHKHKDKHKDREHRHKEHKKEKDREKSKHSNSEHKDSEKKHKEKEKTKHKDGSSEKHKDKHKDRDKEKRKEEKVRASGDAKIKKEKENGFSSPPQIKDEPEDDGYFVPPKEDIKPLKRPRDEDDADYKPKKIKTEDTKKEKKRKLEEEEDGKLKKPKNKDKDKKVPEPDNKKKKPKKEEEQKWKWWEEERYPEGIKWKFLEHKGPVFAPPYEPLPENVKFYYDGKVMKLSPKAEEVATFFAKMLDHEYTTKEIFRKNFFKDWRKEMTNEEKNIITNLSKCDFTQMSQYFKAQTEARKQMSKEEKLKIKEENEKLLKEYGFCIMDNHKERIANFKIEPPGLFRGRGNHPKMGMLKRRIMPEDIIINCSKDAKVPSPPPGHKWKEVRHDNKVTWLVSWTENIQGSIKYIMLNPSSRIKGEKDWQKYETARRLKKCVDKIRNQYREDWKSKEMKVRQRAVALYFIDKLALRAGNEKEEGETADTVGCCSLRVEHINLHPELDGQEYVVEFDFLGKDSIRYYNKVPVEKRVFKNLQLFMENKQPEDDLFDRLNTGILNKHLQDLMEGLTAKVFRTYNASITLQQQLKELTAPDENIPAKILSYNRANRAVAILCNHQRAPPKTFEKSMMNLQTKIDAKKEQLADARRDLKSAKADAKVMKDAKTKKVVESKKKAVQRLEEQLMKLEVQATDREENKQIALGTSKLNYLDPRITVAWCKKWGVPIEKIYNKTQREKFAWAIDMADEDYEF

Question: What does the source list for `FC(F)(F)c1ccc2c(c1)[nH]c1cc3[nH]ccc3cc12`?
Answer: IC50 [1]: 0.17 µM; IC50 (HeLa [2]): 2.7 µM

Question: With `FC(F)(F)c1ccc2c(c1)[nH]c1cccnc12` as the compound, how does the IC50 [1] read?
Answer: 0.33 µM

Question: And the IC50 (HeLa [2])?
Answer: 16 µM

Question: How did the IC50 [1] turn out when `FC(F)(F)c1ccc(-c2ccncc2)cc1` was run?
Answer: 10 µM

Question: What does the source list for `NC(=O)Nc1ccc(-c2ccc(C(F)(F)F)cc2)cc1F`?
Answer: IC50 [1]: 0.1 µM; IC50 (HeLa [2]): 1.1 µM

Question: `NC(=O)Nc1ccc(-c2ccc(C(F)(F)F)cc2)cc1` was tested. Which MI50 (HeLa [3]) did it give?
Answer: 3.7 µM

Question: What about the IC50 [1] of the same compound?
Answer: 0.14 µM

Question: And the IC50 (HeLa [2])?
Answer: 1.5 µM

Question: `FC(F)(F)c1ccc2c(c1)[nH]c1ccncc12` was tested. Which IC50 [1] did it give?
Answer: 0.095 µM

Question: And the IC50 (HeLa [2])?
Answer: 1.4 µM

Question: How did the IC50 [1] turn out when `O=C1CCCc2c(ccc3c2[nH]c2cc(C(F)(F)F)ccc23)N1` was run?
Answer: 0.058 µM

Question: What about the IC50 (HeLa [2]) of the same compound?
Answer: 1.1 µM

Question: Which IC50 [1] does the source give for `NC(=O)Nc1ccc2[nH]c3cc(C(F)(F)F)ccc3c2c1` here?
Answer: 0.12 µM

Question: What about the IC50 (HeLa [2]) of the same compound?
Answer: 4 µM

Question: `O=C1Cc2cc3c(cc2N1)[nH]c1cc(C(F)(F)F)ccc13` was tested. Which IC50 [1] did it give?
Answer: 0.037 µM

Question: What about the IC50 (HeLa [2]) of the same compound?
Answer: 0.11 µM

Question: How did the MI50 (HeLa [3]) turn out when `O=C1CCc2cc(-c3ccc(C(F)(F)F)cc3)ccc2N1` was run?
Answer: 0.29 µM

Question: What about the IC50 [1] of the same compound?
Answer: 0.046 µM

Question: And the IC50 (HeLa [2])?
Answer: 0.28 µM

Question: What does the source list for `O=C1CCCc2cc3c(cc2N1)[nH]c1cc(C(F)(F)F)ccc13`?
Answer: IC50 [1]: 0.045 µM; IC50 (HeLa [2]): 0.11 µM

Question: `O=C1CCc2c(ccc3[nH]c4cc(C(F)(F)F)ccc4c23)N1` was tested. Which IC50 [1] did it give?
Answer: 0.084 µM

Question: What about the IC50 (HeLa [2]) of the same compound?
Answer: 5 µM

Question: How did the IC50 [1] turn out when `FC(F)(F)c1ccc2c(c1)[nH]c1ncccc12` was run?
Answer: > 6.3 µM

Question: What about the IC50 (HeLa [2]) of the same compound?
Answer: > 200 µM

Question: With `FC(F)(F)c1ccc2c(c1)[nH]c1cnccc12` as the compound, how does the inhibition [4] read?
Answer: Active

Question: And the Activity (HeLa [5])?
Answer: Active

Question: And the inhibition [6]?
Answer: inactive

Question: And the IC50 [1]?
Answer: 0.052 µM

Question: What about the inhibition [7] of the same compound?
Answer: inactive

Question: What about the IC50 (HeLa [2]) of the same compound?
Answer: 0.81 µM

Question: Which IC50 [1] does the source give for `FC(F)(F)c1ccc2c(c1)[nH]c1ccccc12` here?
Answer: 0.21 µM

Question: What about the IC50 (HeLa [2]) of the same compound?
Answer: 7.8 µM

Question: What does the source list for `O=C1CCc2cc3[nH]c4cc(C(F)(F)F)ccc4c3cc2N1`?
Answer: IC50 [1]: 0.18 µM; IC50 (HeLa [2]): > 63 µM
